Laboratory results reported in ChEMBL document CHEMBL1221230, “Inhibition of eukaryotic translation elongation by cycloheximide and lactimidomycin” (Nat Chem Biol, 2010).
Active and inactive are the calls of the source. The calls are words filed in the database; no cut-off is given here. Numbered stars: 1 amine (or outer) side, 2 acyl side, 3 side chain; on linkers, the order of the positions; unused ones are H or OH. Bridge positions count the residues as written; N and C are the ends. Square brackets hold non-standard residues; d marks the D form. Peptide text beside a SMILES is read from it. I, II: the chains in the order shown. Actinocin(1to9) = Cc1c2oc3c(C)ccc(C(=O)[*:2])c3nc-2c(C(=O)[*:1])c(N)c1=O; NMeV = CN[C@H](C(=O)O)C(C)C; Sar = CNCC(=O)O

Key:
[1] = Inhibition of elF4A-mediated renilla luciferase translational activity at 200 to 2000 nM in presence of HCV IRES element
[2] = Inhibition of elF4A-mediated renilla luciferase translational activity at 100 to 200 nM in presence of HCV IRES element
HeLa [3] = assay: Antiproliferative activity against human HeLa cells assessed as incorporation of [3H]thymidine in nuclear DNA at 2.5 uM after 24 hrs by scintillation counting; format: functional, cell-based
Procedure, shortened: (§1)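 Each of three tumour cell lines incubated with compound at 2.5 μM for 24 h, then [³H]thymidine added to monitor DNA synthesis; initial proliferation screen.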

MDA-MB-231 = assay: Antiproliferative activity against human MDA-MB-231 cells assessed as incorporation of [3H]thymidine in nuclear DNA at 2.5 uM after 24 hrs by scintillation counting; format: functional, cell-based; procedure, shortened: as §1
Jurkat = assay: Antiproliferative activity against human Jurkat cells assessed as incorporation of [3H]thymidine in nuclear DNA at 2.5 uM after 24 hrs by scintillation counting; format: functional, cell-based; procedure, shortened: as §1
HeLa [4] = assay: Inhibition of protein synthesis in human HeLa cells assessed as [35S]cysteine/methionine utilization after 2 hrs by scintillation spectroscopy; format: functional, cell-based
Procedure, shortened: (§2)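 HeLa cells incubated 2 h with varying compound concentrations plus [³⁵S]cysteine/methionine (translation) or [³H]uridine (transcription). Protein synthesis: scintillation counting of TCA-precipitated protein on PVDF membrane. Transcription: scintillation counting of nucleic acids bound to GF/C glass fibre filter.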

[5] = Effect on peptidyl transfer assessed as [35S]methionyl-puromycin formation by TLC
HeLa [6] = assay: Inhibition of transcriptional activity in human HeLa cells assessed as [3H]uridine utilization after 2 hrs by scintillation counting; format: functional, cell-based; procedure, shortened: as §2
[7] = Binding affinity to 60S ribosome E-site by footprinting assay
Procedure, shortened: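 DMS footprinting of salt-washed 80S ribosomes preincubated 5 min at room temperature with compound, DMS then 5 min at 37°C; rRNA primer extension with AMV reverse transcriptase and [α-³²P]TTP, sequencing gel. For K_D, 300 μl volume at 50 or 100 nM ribosomes titrated with increasing compound.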

Oryctolagus cuniculus = species: Oryctolagus cuniculus; assay: Inhibition of translational activity in rabbit reticulocyte assessed as occurrence of ribosomal arrest at start codon at 10 mM by toeprinting assay; format: functional
Procedure, shortened: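 Labelled rabbit β-globin mRNA incubated in rabbit reticulocyte lysate with inhibitor; mixture centrifuged through sucrose gradient, 80S fractions taken to isolate stalled ribosomes; primer extended by AMV reverse transcriptase toward stalled ribosome to map arrest site.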

[8] = target: Elongation factor 2 (Homo sapiens) (UniProt P13639); assay: Inhibition of eEF2-mediated tRNA translocation assessed as induction of dipeptide accumulation by TLC
HEK-293T [9] = assay: Effect on polyribosome profiling in human HEK293T cells assessed as depletion of polysomes at 100 uM after 30 mins by spectrophotometry; format: functional, cell-based
Procedure, shortened: (§3)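 HEK 293T cells treated 30 min with compound, then lysed; lysates centrifuged through 15–45% sucrose gradient to give polysome profiles.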

[10] = Inhibition of [32P]deacetylated phe-tRNA binding to 60S ribosome E-site by footprinting assay
HEK-293T [11] = assay: Effect on polyribosome profiling in human HEK293T cells assessed as depletion of polysomes at 50 uM after 30 mins by spectrophotometry; format: functional, cell-based; procedure, shortened: as §3
Saccharomyces cerevisiae [12] = assay: Fold resistance, ratio of IC50 Saccharomyces cerevisiae J407alpha expressing ribosomal protein cyh2 and harboring mutation in rpl28 to IC50 for Saccharomyces cerevisiae J47alpha; format: functional
Procedure, shortened: (§4)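 Four isogenic S. cerevisiae strain pairs, each differing only by presence or absence of cyh2, exposed to varying compound concentrations; growth read by optical density; IC50 derived per strain, resistance as ratio between paired strains.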

Saccharomyces cerevisiae [13] = assay: Antimicrobial activity against Saccharomyces cerevisiae J47alpha; format: functional, organism-based; procedure, shortened: as §4
[14] = target: Elongation factor 2 (Homo sapiens) (UniProt P13639); assay: Inhibition of eEF2-mediated tRNA translocation assessed as inhibition of phenylalanyl puromycin formation
Procedure, shortened: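 Set up as eEF1A binding assay but with GTP; 5 min at 37°C, compound added to 200 μM final, 5 min at room temperature, then eEF2, puromycin and GTP added; 10 min at 37°C; ethyl acetate-extractable phenylalanyl-puromycin counted by scintillation.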

Saccharomyces cerevisiae [15] = assay: Antimicrobial activity against Saccharomyces cerevisiae BY108; format: functional, organism-based; procedure, shortened: as §4
Saccharomyces cerevisiae [16] = assay: Antimicrobial activity against Saccharomyces cerevisiae BY740 expressing ribosomal protein cyh2 and harboring mutation in rpl28; format: functional, organism-based; procedure, shortened: as §4
Saccharomyces cerevisiae [17] = assay: Fold resistance, ratio of IC50 for Saccharomyces cerevisiae BY686 expressing ribosomal protein cyh2 and harboring mutation in rpl28 to IC50 Saccharomyces cerevisiae JB503; format: functional; procedure, shortened: as §4
Saccharomyces cerevisiae [18] = assay: Fold resistance, ratio of IC50 for Saccharomyces cerevisiae BY740 expressing ribosomal protein cyh2 and harboring mutation in rpl28 to IC50 for Saccharomyces cerevisiae […]; format: functional; procedure, shortened: as §4
Saccharomyces cerevisiae [19] = assay: Fold resistance, ratio of IC50 for Saccharomyces cerevisiae BY724 expressing ribosomal protein cyh2 and harboring mutation in rpl28 to IC50 for Saccharomyces cerevisiae BY108; format: functional; procedure, shortened: as §4
Saccharomyces cerevisiae [20] = assay: Antimicrobial activity against Saccharomyces cerevisiae BY724 expressing ribosomal protein cyh2 and harboring mutation in rpl28; format: functional, organism-based; procedure, shortened: as §4
Saccharomyces cerevisiae [21] = assay: Antimicrobial activity against Saccharomyces cerevisiae J407alpha expressing ribosomal protein cyh2 and harboring mutation in rpl28; format: functional, organism-based; procedure, shortened: as §4
[22] = target: Elongation factor 2 (Homo sapiens) (UniProt P13639); assay: Inhibition of eEF2-mediated tRNA translocation assessed as decrease in tripeptide (Met-Phe-Phe) formation by TLC
[23] = target: T1, Elongation factor 1-alpha 1 (Homo sapiens) (UniProt P68104); assay: Inhibition of eEF1A-mediated tRNA binding to ternary complex at 200 uM after 10 mins by filtration binding assay
T1 sequence (whole entry): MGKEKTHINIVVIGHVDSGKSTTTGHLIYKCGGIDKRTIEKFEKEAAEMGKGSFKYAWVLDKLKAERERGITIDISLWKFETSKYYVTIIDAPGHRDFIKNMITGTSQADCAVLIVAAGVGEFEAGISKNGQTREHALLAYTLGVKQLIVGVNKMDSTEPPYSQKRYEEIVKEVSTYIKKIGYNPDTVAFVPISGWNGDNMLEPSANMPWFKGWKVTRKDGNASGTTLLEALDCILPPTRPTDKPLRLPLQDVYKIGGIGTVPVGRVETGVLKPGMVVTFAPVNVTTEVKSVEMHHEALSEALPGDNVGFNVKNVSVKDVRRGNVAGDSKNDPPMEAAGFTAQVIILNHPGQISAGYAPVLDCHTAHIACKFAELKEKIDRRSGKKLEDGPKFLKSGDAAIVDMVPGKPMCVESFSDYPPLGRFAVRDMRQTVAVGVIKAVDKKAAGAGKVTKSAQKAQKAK
Procedure, shortened: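 Ribosomes (89 pmol) in 20 mM HEPES pH 7.4, 100 mM KCl, 10 mM MgCl₂, 1 mM DTT with 200 ng poly(U), 2.2 μg eEF1A, 150 μM GDPNP and 200 μM compound, before 10 pmol [¹⁴C]Phe-tRNA^Phe added; 10 min at 37°C; nitrocellulose filtration, scintillation counting.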

[24] = Effect on polyribosome profiling assessed as accumulation of 80S ribosomes after 15 mins by scintillation spectroscopy; format: functional
Procedure, shortened: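 Capped [³²P]-labelled rabbit β-globin RNA incubated in rabbit reticulocyte lysate with compound for 15 min, then centrifuged through 10–35% sucrose gradient.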

Saccharomyces cerevisiae [25] = assay: Antimicrobial activity against Saccharomyces cerevisiae BY686 expressing ribosomal protein cyh2 and harboring mutation in rpl28; format: functional, organism-based; procedure, shortened: as §4
Saccharomyces cerevisiae [26] = assay: Antimicrobial activity against Saccharomyces cerevisiae JB503; format: functional, organism-based; procedure, shortened: as §4
HEK-293T [27] = assay: Effect on polyribosome profiling in human HEK293T cells assessed as accumulation of 80S ribosomes at 100 uM after 30 mins by spectrophotometry; format: functional, cell-based; procedure, shortened: as §3
Saccharomyces cerevisiae [28] = assay: Antimicrobial activity against Saccharomyces cerevisiae JB281; format: functional, organism-based; procedure, shortened: as §4

CC(/C=C/C(C)=C/[C@@H]1Cc2nc(cs2)[C@@H](C)C[C@@H](N)CC(=O)O[C@@H](C)C/C(C)=C/C=C\C(=O)O1)=C\CN(C)C
inhibition [1]: Active | inhibition [2]: Active

CO[C@@H](/C=C/CC/C=C/C(=O)O)[C@@H](O)[C@H](C)/C=C(\C)[C@H](O)[C@H](C)C(=O)CCCC1CC(=O)NC(=O)C1
Activity (HeLa [3]): inactive | Activity (MDA-MB-231): inactive | Activity (Jurkat): inactive

CO[C@@H](/C=C/CC/C=C/C(=O)O)[C@@H](O)[C@H](C)[C@@H](O)/C(C)=C/[C@H](C)C(=O)CCCC1CC(=O)NC(=O)C1
Activity (HeLa [3]): inactive | Activity (MDA-MB-231): inactive | inhibition (HeLa [4]): inactive | Activity (Jurkat): inactive

CO[C@H]1/C=C/CC/C=C/C(=O)O[C@H]([C@H](C)C(=O)CCCC2CC(=O)NC(=O)C2)/C(C)=C\[C@@H](C)[C@@H]1O
Activity (HeLa [3]): inactive | Activity (MDA-MB-231): inactive | inhibition (HeLa [4]): inactive | Activity (Jurkat): inactive

CSC[S@@+]([O-])CC(CO)NC(=O)/C=C/c1c(C)[nH]c(=O)[nH]c1=O (stereo not given in full)
Activity [5]: Active

C/C(=C\[C@H](C)C(=O)C[C@H](O)CC1CC(=O)NC(=O)C1)[C@@H]1OC(=O)CCCC/C=C/C=C\[C@@H]1C [2H LACTIMIDOMYCIN K]
Activity (HeLa [3]): inactive | Activity (MDA-MB-231): inactive | IC50 (HeLa [6]): > 10000 nM | IC50 (HeLa [4]): 98.5 nM | Activity (Jurkat): inactive

C[C@@H]1C[C@@H]([C@H](O)CC2CC(=O)NC(=O)C2)C(=O)[C@@H](C)C1 [CYCLOHEXIMIDE]
Activity [7]: Dose-dependent effect | Kd [7]: 15000 nM | inhibition (Oryctolagus cuniculus): inactive | inhibition [8]: Active | Activity (HEK-293T [9]): inactive | inhibition [10]: inactive | Activity (HEK-293T [11]): Active | Ratio IC50 (Saccharomyces cerevisiae [12]): 232.2 | IC50 (Saccharomyces cerevisiae [13]): 88 nM | inhibition [14]: Active | IC50 (Saccharomyces cerevisiae [15]): 675 nM | IC50 (Saccharomyces cerevisiae [16]): 17300 nM | IC50 (HeLa [6]): 2880 nM | IC50 (HeLa [4]): 532 nM | inhibition (HeLa [4]): Dose-dependent effect | Ratio IC50 (Saccharomyces cerevisiae [17]): 232.4 | Ratio IC50 (Saccharomyces cerevisiae [18]): 76.3 | Ratio IC50 (Saccharomyces cerevisiae [19]): 77 | IC50 (Saccharomyces cerevisiae [20]): 52100 nM | IC50 (Saccharomyces cerevisiae [21]): 20500 nM | inhibition [22]: Active | inhibition [23]: inactive | Activity [24]: Active | IC50 (Saccharomyces cerevisiae [25]): 7420 nM | IC50 (Saccharomyces cerevisiae [26]): 32 nM | Activity (HEK-293T [27]): inactive | IC50 (Saccharomyces cerevisiae [28]): 227 nM

Cc1c2oc3c(C)ccc(C(=O)N[C@@H]4C(=O)N[C@H](C(C)C)C(=O)N5CCC[C@H]5C(=O)N(C)CC(=O)N(C)[C@@H](C(C)C)C(=O)O[C@@H]4C)c3nc-2c(C(=O)N[C@@H]2C(=O)N[C@H](C(C)C)C(=O)N3CCC[C@H]3C(=O)N(C)CC(=O)N(C)[C@@H](C(C)C)C(=O)O[C@@H]2C)c(N)c1=O [DACTINOMYCIN] (I: T[dV]P[Sar][NMeV] / II: T[dV]P[Sar][NMeV]; ester I:1-I:C, II:1-II:C; linker I:N-II:N via Actinocin(1to9))
IC50 (HeLa [6]): 262 nM | IC50 (HeLa [4]): 520 nM | inhibition (HeLa [4]): Dose-dependent effect

CO[C@H]1/C=C/CC/C=C/C(=O)O[C@@H](/C(C)=C/[C@H](C)C(=O)/C=C/CC2CC(=O)NC(=O)C2)[C@@H](C)[C@@H]1O [DIDEHYDRO ISOMIGRASTATIN]
Activity (HeLa [3]): inactive | Activity (MDA-MB-231): inactive | IC50 (HeLa [6]): > 10000 nM | IC50 (HeLa [4]): 1910 nM | Activity (Jurkat): inactive

CO[C@H]1/C=C/CC/C=C/C(=O)O[C@@H](/C(C)=C/[C@H](C)C(=O)CCCC2CC(=O)NC(=O)C2)[C@@H](C)[C@@H]1O [ISOMIGRASTATIN]
Activity (HeLa [3]): inactive | Activity (MDA-MB-231): inactive | IC50 (HeLa [6]): > 10000 nM | IC50 (HeLa [4]): 624 nM | inhibition (HeLa [4]): Dose-dependent effect | Activity (Jurkat): inactive
